Measurements of several laboratories.
Target: Serine/threonine-protein kinase tousled-like 1 (TLK1, Homo sapiens, UniProt Q9UKI8)
Sequence (Q9UKI8 1-766, as in one of the studies): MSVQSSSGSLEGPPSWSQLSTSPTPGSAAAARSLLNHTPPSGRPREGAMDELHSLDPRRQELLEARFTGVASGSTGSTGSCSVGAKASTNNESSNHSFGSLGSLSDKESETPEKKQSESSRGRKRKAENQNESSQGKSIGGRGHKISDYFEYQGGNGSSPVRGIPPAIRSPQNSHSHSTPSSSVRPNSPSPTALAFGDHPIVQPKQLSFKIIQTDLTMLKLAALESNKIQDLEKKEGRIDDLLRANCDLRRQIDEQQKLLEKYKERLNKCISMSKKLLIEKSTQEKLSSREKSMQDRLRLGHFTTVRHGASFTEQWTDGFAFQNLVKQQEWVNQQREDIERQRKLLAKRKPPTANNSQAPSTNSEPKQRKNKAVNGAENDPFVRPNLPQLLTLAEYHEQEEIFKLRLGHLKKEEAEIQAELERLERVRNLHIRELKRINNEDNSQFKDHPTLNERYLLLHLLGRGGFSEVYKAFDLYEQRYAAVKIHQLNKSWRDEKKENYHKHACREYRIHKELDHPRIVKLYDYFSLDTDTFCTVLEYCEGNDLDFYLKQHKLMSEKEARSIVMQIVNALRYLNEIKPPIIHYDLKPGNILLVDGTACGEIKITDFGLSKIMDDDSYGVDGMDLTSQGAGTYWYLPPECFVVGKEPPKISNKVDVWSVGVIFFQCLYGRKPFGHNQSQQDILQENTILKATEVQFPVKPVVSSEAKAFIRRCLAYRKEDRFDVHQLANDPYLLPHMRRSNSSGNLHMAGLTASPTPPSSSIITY

| SMILES | observed | technique | concentration | remaining binding |
| --- | --- | --- | --- | --- |
| C=CC(=O)N1CCC(C(=O)NCC(=O)N2CCN(c3nc(-c4cnc(N)nc4C(F)F)nc(N4CCOCC4)n3)CC2)CC1 | binding | competition with immobilised ligand | 1 µM | 99% |
| CC1CCCN1c1nccc(-c2cnn3ncccc23)n1 (centres unmarked) | binding | – | 1 µM | 97% |
| COc1cnc(Nc2cccc(S(N)(=O)=O)c2)nc1N1CCN(c2ccccc2)C(=O)C1 | binding | competition with immobilised ligand | 1 µM | 97% |
| Cc1cnn2ncc(-c3ccnc(N(C)C)n3)c2c1 | binding | – | 1 µM | 75% |
| O=C1NC(c2ccccn2)Sc2ccccc21 (centres unmarked) | cell-free assay | competition with immobilised ligand | 1 µM | 94% |
| O=C(NCCCN1CCOCC1)c1ccc(Nc2ncc(Cl)c(-c3ccc(Cl)s3)n2)cc1 | binding | competition with immobilised ligand | 1 µM | 75% |
| O=S(=O)(NC1CCC(c2cc(F)ccc2F)(S(=O)(=O)c2ccc(Cl)cc2)CC1)C(F)(F)F (centres unmarked) | cell-free assay | competition with immobilised ligand | 1 µM | 100% |
| C[C@@H]1CCN(c2nccc(-c3cnn4ncccc34)n2)C1 | binding | – | 1 µM | 79% |
| Cc1c[nH]c2nccc(Oc3c(F)cc(Nc4cc(Cl)nc(N)n4)cc3F)c12 | cell-free assay | competition with immobilised ligand | 0.1 µM | 100% |
| O=C(c1ccc(Nc2nccc(-c3cc4ccccc4s3)n2)cc1)N1CCC(N2CCCC2)CC1 | binding | competition with immobilised ligand | 1 µM | 12% |
| CN(CCCC(F)(F)F)c1nccc(-c2cnn3ncccc23)n1 | binding | – | 1 µM | 100% |
| O=C(c1ccc(Nc2ncc(Cl)c(-c3ccc(Cl)s3)n2)cc1)N1CCC(N2CCCC2)CC1 | binding | competition with immobilised ligand | 1 µM | 32% |
| F[C@@H]1CCN(c2nccc(-c3cnn4ncccc34)n2)C1 | binding | – | 1 µM | 100% |
| O=C(Nc1c[nH]nc1C(=O)NC1CCNCC1)c1cc(F)cc(F)c1 | binding | competition with immobilised ligand | 1 µM | 100% |
| CCS(=O)(=O)c1cc2cc(C[C@](O)(CC(C)(C)c3ccc(F)cc3C(N)=O)C(F)(F)F)[nH]c2cn1 | cell-free assay | competition with immobilised ligand | 1 µM | 75% |
| COc1ncc2cc3ccccc3nc2c1C#N | cell-free assay | competition with immobilised ligand | 5 µM | 86% |
| O=C(NC[C@@H]1[C@H]2CN(C(=O)OCc3cc(C(F)(F)F)cc(C(F)(F)F)c3)C[C@@H]12)c1ccc2[nH]nnc2c1 | cell-free assay | competition with immobilised ligand | 1 µM | 68% |
| CCN1CCN(Cc2ccc(C(=O)Nc3ccc(C)c(Oc4ccc5c(c4)CC(=O)N5)c3)cc2C(F)(F)F)CC1 | binding | competition with immobilised ligand | 1 µM | 88% |
| Cc1nccc(COC(=O)N2C[C@@H]3[C@@H](CNC(=O)c4ccc5[nH]nnc5c4)[C@@H]3C2)n1 | cell-free assay | competition with immobilised ligand | 1 µM | 87% |
| N[C@H]1CCN(c2nccc(-c3cnn4ncccc34)n2)C1 | binding | – | 1 µM | 64% |
